Assay results collected from several papers.
Each line is one published result; the experiments were not run side by side.
CASP8: Caspase-8 (CASP8, Homo sapiens, UniProt Q14790)
DRD4: D(4) dopamine receptor (DRD4, Homo sapiens, UniProt P21917)
ABHD6: Monoacylglycerol lipase ABHD6 (ABHD6, Homo sapiens, UniProt Q9BV23)
HTR5A: 5-hydroxytryptamine receptor 5A (HTR5A, Homo sapiens, UniProt P47898)

SMILES | target | assay | conditions | inhibition
C#Cc1n[nH]c2c(-c3cn([C@@H](C)c4ccccn4)c(=O)[nH]c3=O)cc(F)cc12 | RAC-beta serine/threonine-protein kinase (AKT2, Homo sapiens, UniProt P31751) | enzyme activity, inhibitor | 0.1 µM | 3.8%
N=C(N)c1ccc2cc(OC(=O)c3ccc(N=C(N)N)cc3)ccc2c1 | CASP8 | enzyme activity, inhibitor | 10 µM | 0%
CN(CCN1CCC(OC(=O)Nc2ccccc2-c2ccccc2)CC1)C(=O)c1ccc(CN2CCC(C(N)=O)CC2)cc1 | DRD4 | ligand displacement, radioligand | 1 µM | -4%
C[C@H](C(=O)N[C@H]1COc2ccccc2[C@@H]1S(C)(=O)=O)c1ccc(F)cc1 | D(4) dopamine receptor (DRD4, Homo sapiens, UniProt P21917, del265-296) | cell-free assay | 10 µM | 10%
Cn1cc(-c2cc(F)cc(N3CCn4c(cc5c4CCCC5)C3=O)c2CO)cc(Nc2ccc(N3CCN(C4COC4)CC3)cn2)c1=O | Casein kinase II subunit alpha (CSNK2A1, Homo sapiens, UniProt P68400) | enzyme activity, inhibitor | 0.1 µM | 18%
CN(C)C(=O)COC(=O)Cc1ccc(OC(=O)c2ccc(NC(=N)N)cc2)cc1 | CASP8 | enzyme activity, inhibitor | 10 µM | 0%
COc1ccccc1N(C)C(=O)Oc1nsnc1N1CCCCC1 | ABHD6 | enzyme activity, inhibitor, fluorescence | 1 µM, lysate | 11%
CCOC(=O)c1ccc(OC(=O)CCCCCNC(=N)N)cc1 | CASP8 | enzyme activity, inhibitor | 10 µM | 1%
O=C1N=C(N2CCCCN2)S/C1=C\c1ccc(F)cc1O | HTR5A | ligand displacement, radioligand | 10 µM | < 10%
CN(C(=O)Oc1nsnc1N1CCCCC1)c1ccc(C#N)cc1 | ABHD6 | enzyme activity, inhibitor, fluorescence | 1 µM, lysate | 15%
Cn1cc(-c2cccc(N3CCc4c(sc5c4CC(C)(C)C5)C3=O)c2CO)cc(Nc2ccncn2)c1=O | Mast/stem cell growth factor receptor Kit (KIT, Homo sapiens, UniProt P10721, V654A) | enzyme activity, inhibitor | 1 µM | -7%
CCN(CC)CCCC[C@H](NC(=O)[C@H](CC(C)C)NC(=O)[C@H](C)NC(=O)[C@H](Cc1ccccc1)NC(=O)c1ccc(C(C)(C)C)cc1)C(=O)N[C@@H](CO)C(=O)OC | HTR5A | ligand displacement, radioligand | 10 µM | 7%
COc1ccc(S(=O)(=O)N2CCCCC2)cc1C | DRD4 | ligand displacement, radioligand | 10 µM | < 30%
